The entries come from a sample that favours hits as a whole.
KDM4C inh: KDM4C (human) demethylase inhibition; GST-KDM4C 2-372, H3K9me3 peptide, LANCE TR-FRET; Q9H3R0; inhibition, % at 12.5 µM; 96,000 compounds, 0.15% hits;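 active = mean replicate inhibition above about 25%, with at least 55% of replicates also reaching it, limit read from the data, passing the limit was not always enough; inconclusive = only one of those two conditions met; inactive = neither condition met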
Target sequence (Q9H3R0 2-372 limits assumed): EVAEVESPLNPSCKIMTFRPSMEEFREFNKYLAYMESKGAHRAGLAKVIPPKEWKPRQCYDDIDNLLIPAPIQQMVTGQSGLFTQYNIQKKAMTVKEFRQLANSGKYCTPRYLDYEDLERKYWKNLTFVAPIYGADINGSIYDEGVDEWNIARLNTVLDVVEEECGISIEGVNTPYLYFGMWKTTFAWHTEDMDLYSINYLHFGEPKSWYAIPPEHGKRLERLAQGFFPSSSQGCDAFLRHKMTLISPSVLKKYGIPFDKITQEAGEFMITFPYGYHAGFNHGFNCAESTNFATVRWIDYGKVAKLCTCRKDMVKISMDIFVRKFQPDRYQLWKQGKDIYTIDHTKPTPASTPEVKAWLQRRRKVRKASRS
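Assay system: GST-GASC-1 enzyme fragment 2-372 | Amount: 10 nM enzyme | Medium: HEPES buffer, pH 7.5, plus ascorbate | Reagent: H3K9me3 peptide substrate, Fe(II), 2-oxoglutarate | Doses: Single-point compound screen | Incubation: 30 min demethylation and 1 h detection at room temperature | Measured by: LANCE TR-FRET, excitation 340 nm, emissions 618 and 671 nm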
T cruzi growth-1: inhibitors of T. cruzi proliferation | T. cruzi beta-gal in NIH3T3, GalScreen luminescence, 90 h | inhibition, % at 8.34 µM | 77,000 compounds, 5.9% hits | AID 624255;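 active = mean inhibition above about 93%, with at least 55% of replicates each passing it, limit read from the data, passing the limit was not always enough; inconclusive = only one of those two conditions holds; inactive = neither condition holds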
IDH1 R132H inh: inhibitors of human IDH1 R132H; O75874; IDH1 R132H reductase, diaphorase/resazurin fluorescence, 60 min; inhibition, % at 10 µM; 70,000 compounds, 0.18% hits; AID 624101; in the data active = inhibition above about 34%; inconclusive = no clear call, values can overlap the other calls; inactive = below about 11%;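 also: 0% = DMSO and 100% = no enzyme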
T cruzi growth-2: blocks T. cruzi growth in NIH3T3 host cells. shares compounds with T cruzi growth-1. T. cruzi beta-gal in NIH3T3, GalScreen luminescence, 90 h. inhibition, % at 8.35 µM. 5,600 compounds, 72% hits;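 active = mean replicate inhibition above about 95% and at least 55% of replicates individually reaching it, limit read from the data; inconclusive = only one of the two criteria is met; inactive = neither criterion is met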
T cruzi growth-3: inhibitors of T. cruzi proliferation; shares compounds with T cruzi growth-1; 5,600 compounds, 21% hits; T. cruzi beta-gal in NIH3T3, GalScreen luminescence, 90 h; inhibition, % at 2.09 µM;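 active = mean inhibition above about 95%, with at least 55% of replicates also reaching it, limit read from the data; inconclusive = meets just one of the two conditions; inactive = meets neither condition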;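 also: plate controls were neutral control median for no effect and positive control median for full effect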
3T3 cytotox: NIH/3T3 (mouse) viability loss; shares compounds with T cruzi growth-1; NIH/3T3 viability, CellTiter-Glo ATP luminescence, 90 h; cytotoxicity (signal decrease), % at 8.35 µM; 5,600 compounds, 14% hits;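 active = mean signal decrease across replicates above about 35% based on untreated-well scatter, with enough replicates individually passing, limit read from the data; inconclusive = no rule stated though some were filed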;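 also: 0% = median of neutral control wells and 100% = median of positive control wells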
3T3 cytotox 2: cytotoxicity in mouse NIH/3T3 fibroblasts | shares compounds with T cruzi growth-1 | NIH/3T3 viability, CellTiter-Glo ATP luminescence, 90 h | inhibition, % at 24.9 µM | 5,600 compounds, 56% hits;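 active = mean loss of cell viability signal at or above a set limit, and enough replicates individually reaching it; inconclusive = meets only the mean limit or only the replicate share; inactive = meets neither condition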;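 also: 0% = median of neutral control wells and 100% = median of positive control wells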
Numbers without * were called inactive; ? = inconclusive; / = no result given; + = active, no number.

SMILES	KDM4C inh	T cruzi growth-1	IDH1 R132H inh	T cruzi growth-2	T cruzi growth-3	3T3 cytotox	3T3 cytotox 2
C[C@H](CO)N1C[C@H](C)[C@@H](CN(C)Cc2ccc(C(=O)Nc3ccccc3N)cc2)Oc2c(cccc2N(C)C)C1=O	3.7	?	0.0	101.5*	13.3	9.7	33.0*
COc1ccc(C)cc1NC(=O)CSc1nc2ccccc2s1	/	/	0.0	/	/	/	/
CSc1ccccc1NC(=O)C(C)NS(=O)(=O)c1ccc(C)cc1 (centres undefined)	/	/	-0.5	/	/	/	/
CSc1cccc(N2C(=S)NC3c4ccccc4OC24CCCC34)c1 (centres undefined)	/	/	0.3	/	/	/	/
O=C(Nc1ccc(S(=O)(=O)Nc2ncccn2)cc1)c1ccccc1Oc1ccccc1	/	/	-0.1	/	/	/	/
Cc1ccc(S(=O)(=O)N(C)C[C@H]2Oc3c(cccc3N(C)C)C(=O)N([C@@H](C)CO)C[C@@H]2C)cc1	0.8	78.3	-5.6	/	/	/	/
Cn1c(SCC(=O)Nc2ccc(F)c(Cl)c2)nnc1-c1ccccc1Cl	/	/	0.5	/	/	/	/
O=C(C1CCOCC1)N1C[C@@H]2[C@H](c3ccccc31)[C@H](CO)N2C(=O)Cc1ccccc1	-3.3	7.8	/	/	/	/	/
C[C@@H]1CN([C@@H](C)CO)C(=O)CCCn2cc(nn2)CO[C@@H]1CN(C)C(=O)c1ccc(N2CCN(C)CC2)cc1	0.4	9.3	0.9	/	/	/	/
O=S(=O)(c1ccccc1F)N1CCCCN2[C@H](C1)[C@H](c1ccc(-c3ccncc3)cc1)[C@@H]2CO	-0.6	96.3*	/	111.6*	53.7	7.0	10.2
O=S(=O)(Nc1ncccn1)c1ccc(NS(=O)(=O)c2cc(Cl)ccc2Cl)cc1	/	/	-0.3	/	/	/	/
COC(=O)c1cc(C(=O)NCc2ccco2)cc([N+](=O)[O-])c1	/	/	0.0	/	/	/	/
CC(C)C(=O)Nc1ccc2c(c1)C(=O)N(C)[C@@H]1CC[C@@H](CC(=O)NCc3ccc(F)cc3)O[C@@H]1CO2	-1.7	96.0*	/	48.6	-12.7	16.7	-14.9
CSc1ccccc1NC(=O)CN(c1cccc(Cl)c1Cl)S(C)(=O)=O	/	/	0.0	/	/	/	/
N#C[C@@H]1[C@H](c2ccc(C#Cc3ccccc3F)cc2)[C@@H](CO)N1C(=O)C1CCC1	-5.1	?	/	88.6	88.9	11.1	102.2*
CC(C)[C@@H]1CC[C@@]2(C)CCC[C@@](C)(O)[C@@H]2[C@H]1OC(=O)/C=C/c1ccccc1	/	/	0.1	/	/	/	/
CCCN(C)C[C@@H]1Oc2cc(C#CC3CCCC3)ccc2S(=O)(=O)N([C@@H](C)CO)C[C@@H]1C	-0.3	99.2*	0.0	113.5*	90.8	23.0	103.6*
CCCC#Cc1ccc([C@H]2[C@H](C#N)N(S(=O)(=O)c3cccc(F)c3)[C@H]2CO)cc1	-0.1	98.0*	/	103.4*	104.8*	7.0	58.6*
C=C1[C@H]2CC[C@H](C(=O)O)[C@@]23CC[C@H](C3)C1(C)C	/	/	0.0	/	/	/	/
C[C@@H]1CN([C@@H](C)CO)C(=O)c2cccc(NC(=O)c3ccncc3)c2O[C@@H]1CN(C)Cc1ccc(C(=O)Nc2ccccc2N)cc1	0.8	?	/	89.1	48.2	21.2	67.3*
CC(Oc1cccc(NC(=O)c2ccc(Br)cc2)c1)C(=O)c1ccccc1 (centres undefined)	/	/	0.3	/	/	/	/
COc1cc(C[C@H]2C(=O)OC[C@@H]2Cc2ccc(O[C@@H]3O[C@H](CO)[C@@H](O)[C@H](O)[C@H]3O)c(OC)c2)ccc1O	/	/	-0.4	/	/	/	/
COc1ccc(NC(=O)N2CCCCN3[C@H](CO)[C@H](c4ccc(C5=CCCCC5)cc4)[C@@H]3C2)cc1	-1.4	113.8*	/	109.5*	86.1	-10.8	80.9*
Cc1ccc(N(C(C)C(=O)NC2CCCCC2)S(C)(=O)=O)cc1C (centres undefined)	/	/	0.0	/	/	/	/
C[C@H]1CCCCO[C@H](CN(C)C(=O)Nc2ccccc2)[C@@H](C)CN([C@@H](C)CO)C(=O)c2cc(NC(=O)Nc3ccccc3)ccc2O1	-0.1	98.4*	-2.1	108.9*	20.1	15.6	12.3
SMILES	KDM4C inh	T cruzi growth-1	IDH1 R132H inh	T cruzi growth-2	T cruzi growth-3	3T3 cytotox	3T3 cytotox 2
O=C(Nc1cccc([N+](=O)[O-])c1)c1ccc(Cn2nnc3ccccc32)cc1	/	/	0.5	/	/	/	/
C[C@H](CO)N1C[C@H](C)[C@@H](CN(C)Cc2ccccc2)Oc2cc(C3=CCCCC3)ccc2S1(=O)=O	0.3	115.6*	0.2	100.5*	101.1*	45.5*	105.0*
C[C@H](CO)N1C[C@H](C)[C@H](CN(C)C(=O)Cc2ccncc2)Oc2cc(C3=CCCC3)ccc2S1(=O)=O	-0.6	79.9	/	/	/	/	/
O=C(NC[C@@H]1N[C@@H](CO)[C@@H]1c1ccc(-c2ccccc2F)cc1)c1ccccn1	-3.4	102.2*	/	44.7	13.3	-9.7	-6.8
C[C@@H]1CN([C@H](C)CO)C(=O)c2cc(/C=C/c3ccccc3)cnc2O[C@H]1CN(C)S(=O)(=O)c1ccc(F)cc1	1.3	18.3	/	/	/	/	/
COc1cccc(C#Cc2ccc([C@H]3[C@@H](C#N)N[C@@H]3CO)cc2)c1	-0.9	98.4*	/	99.7*	100.8*	19.5	54.3*
CC=Cc1ccc2n(c1=O)C[C@H]1[C@H](CO)[C@@H](C(=O)NCc3ccccn3)[C@@H]2N1C (mixture of isomers)	0.6	+	/	-18.1	33.1	-2.8	-14.2
O=C(CCCCCCC(=O)Nc1ccccc1O)N/N=C/C1=CCCCC1	/	/	0.2	/	/	/	/
c1ccc(OCCSc2nnc3n(-c4ccccc4)c4ccccc4n23)cc1	/	/	-0.5	/	/	/	/
C[C@H]1CN([C@@H](C)CO)C(=O)c2cc(NC(=O)Nc3ccc(C(F)(F)F)cc3)ccc2O[C@H]1CN(C)C(=O)NC1CCCCC1	/	/	-5.7	/	/	/	/
O=S(=O)(c1cccs1)N1CCCCN2[C@@H](CO)[C@@H](c3ccc(C4=CCCCC4)cc3)[C@@H]2C1	/	75.8	/	/	/	/	/
O=C(c1cccc(F)c1)N1CC[C@@H]2[C@@H](CO)Nc3ccc(-c4ccccc4F)cc3[C@@H]21	-0.2	40.1	/	/	/	/	/
O=C(CSc1n[nH]c(-c2ccncc2)n1)Nc1sc2c(c1C(=O)Nc1ccccc1)CCCC2	/	/	0.3	/	/	/	/

From PubChem BioAssay
